{"source": "paper PMC10682124", "about": "(Materials Today Bio, 2023)", "key": {"ICR mice [1]": {"test_system": "ICR mice", "experiment": "H&E staining pathological examination of heart", "assay_type": "in vivo", "conditions": "12 h after intravenous injection, n = 6", "outline": "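Twelve hours after intravenous dosing (test compound at 5 mg/kg peptide equivalent, free peptide, empty carrier or control; n = 6), heart tissue was fixed in 4 % paraformaldehyde. It then underwent routine hematoxylin-eosin staining for histopathological examination.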"}, "cardiac tissue": {"test_system": "cardiac tissue", "experiment": "Cardiac immunohistochemistry with OpiCa1 polyclonal antibody", "assay_type": "in vivo", "conditions": "mice, 12 h, self-prepared OpiCa1 polyclonal antibody, n = 6; in words"}, "ICR mice [2]": {"test_system": "ICR mice", "experiment": "Blood biochemical examinations", "assay_type": "in vivo", "conditions": "i.v. 5 mg/kg OpiCa1 equivalent, 12 h, n = 6", "outline": "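Blood was drawn from the inner canthus into anticoagulant tubes 12 h after dosing and assayed for ALT, AST, CK, CK-MB, LDH, creatinine and uric acid. Data are mean ± SD; two-group comparisons used two-tailed Mann-Whitney tests.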"}, "[3]": {"experiment": "Plasma OpiCa1 concentration in vivo by ELISA", "conditions": "mice, injection of free OpiCa1 5 mg/kg"}, "H9C2 cells": {"test_system": "H9C2 cells", "experiment": "Flow cytometry, Annexin V-FITC / propidium iodide apoptosis", "assay_type": "cell-based, rat", "conditions": "100 μM OpiCa1, 12 h, Annexin V-FITC/PI flow cytometry"}, "RyRs": {"molecular_target": "RyRs", "conditions": "read-out: affinity between OpiCa1 and RyRs; cited from earlier work"}, "[4]": {"test_system": "SR Ca^2+ overload related tachyarrhythmias in CPVT", "conditions": "cited from earlier work"}}}
{"substance": "Opicalcin1 [OpiCa1]", "values": [{"measurement": "pathological examination of heart (H&E)", "setting": "ICR mice [1]", "result": "clear myocardial fibers and stripes"}, {"measurement": "distribution in cardiac tissue by immunohistochemistry", "setting": "cardiac tissue", "result": "significantly distributed in cardiac tissue"}, {"measurement": "cardiac function (CK, CK-MB, and LDH)", "setting": "ICR mice [2]", "result": "no significant differences"}, {"measurement": "liver function (ALT and AST)", "setting": "ICR mice [2]", "result": "no significant differences"}, {"measurement": "renal function (Crea and UA)", "setting": "ICR mice [2]", "result": "no significant differences"}, {"measurement": "time to complete disappearance from plasma", "setting": "[3]", "result": "≤ 48", "unit": "h"}, {"measurement": "proportion of apoptotic cells", "setting": "H9C2 cells", "result": "about 1.5%"}, {"measurement": "Kd", "setting": "RyRs", "result": "~0.3", "unit": "nM"}]}
{"substance": "Imperacalcin", "values": [{"measurement": "antagonism of SR Ca^2+ overload related tachyarrhythmias", "setting": "[4]", "result": "can antagonize SR Ca^2+ overload related tachyarrhythmias such as PVCs and non-sustained BVTs in CPVT"}]}
